# Source: PMC5180416 (Journal of the American Chemical Society, 2012)
# Where two headings read alike, the source gives them in different places. Peptide text beside a SMILES is read from it.
# Columns and labels:
# [1] = molecular target: WDR5 (Homo sapiens, UniProt P61964); test: Fluorescence-polarization; format: binding; conditions: for improvement in binding affinity to WDR5 (times more potent) compared to ARA (Ac-ARA-NH2) / decrease in binding affinity to WDR5 (times) compared to ARA (Ac-ARA-NH2): relative to ARA peptide; for weakening of binding to WDR5 (times) compared to Val and Abu at Ala1: relative to Val and Abu
# [2] = test system: HoxA9; test: qRT-PCR analysis of HoxA9 expression in MLL1-AF9 transduced bone marrow cells; format: cell-based; conditions: 96 h, MLL1-AF9 transduced murine cells
# In short: (§1)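 Murine bone marrow cells transduced with MLL1-AF9 were exposed for 96 h to test compound (25 or 50 μM), a control compound (50 μM) or mock, all at 0.2% final DMSO. Total RNA was extracted (Trizol plus column kit) and cDNA made by random priming. SYBR real-time PCR used gene-specific primers for HoxA9, Meis1 and GAPDH. Expression is relative to mock after normalizing to GAPDH or total input RNA; unpaired t test versus mock.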
# [3] = test system: Meis-1; test: qRT-PCR analysis of Meis-1 expression in MLL1-AF9 transduced bone marrow cells; format: cell-based; conditions: 50 μM, 96 h, MLL1-AF9 transduced murine cells
# In short: as §1
# [4] = test system: GAPDH; test: qRT-PCR analysis of GAPDH; format: cell-based; conditions: 96 h, MLL1-AF9 transduced murine cells
# In short: as §1
# [5] = test system: MV4;11 cells; test: Cell growth, CellTiter-Glo Luminescent Cell Viability Assay; format: cell-based; conditions: 7 days
# In short: (§2)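 Cells grown in RPMI 1640 with 10% FBS and penicillin-streptomycin at 37 °C, 5% CO2. Seeded at 5 × 10^5 cells per well and exposed to test compound or 0.2% DMSO vehicle for 7 days. Medium was changed and compound resupplied every 2 days. CellTiter-Glo reagent added, 2 min shaking to lyse, 10 min at room temperature, then luminescence read.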
# [6] = test system: KOPN8 cells; test: as above; format: cell-based; conditions: 7 days
# In short: as §2
# [7] = test system: K562 cells; test: as above; format: cell-based; conditions: 7 days
# In short: as §2
# [8] = test system: MV4;11 cells; test: Annexin V-propidium iodide apoptosis assay; format: cell-based; conditions: MV4;11, 50 μM, 96 h
# [9] = test system: K562 cells; test: Annexin V-propidium iodide apoptosis assay; format: cell-based; conditions: K562, up to 50 μM, 96 h
# [10] = molecular target: MLL1 core complex (MLL1/WDR5/RbBP5/ASH2L) (Homo sapiens, UniProt P61964); test: In vitro H3K4 histone methyltransferase; format: biochemical; conditions: for inhibition of MLL1 HMT activity, result in words: up to 400 μM
smiles,measurement,setting,value
CC(=O)N[C@@H](C)C(=O)N[C@@H](CCCN)C(=O)N[C@@H](C)C(N)=O [Compound 2b],IC50,[1],> 300 µM
same,Ki,[1],> 65 µM
same,"binding to WDR5, result in words",[1]; FP-based competitive binding,complete loss of binding
CCC(CC)(NC(=O)C(C)C)C(=O)N[C@@H](CCCNC(=N)N)C(=O)NC1(C(=O)NC(c2ccc(Cl)cc2)c2ccc(Cl)cc2)CCCC1 [MM-103],Ki,"[1]; read-out: Ki ± SD, binding affinity to WDR5, FP-based competitive binding",< 0.001 µM
CC[C@H](NC(=O)[C@H](CCCNC(=N)N)NC(=O)[C@H](C)NC(C)=O)C(N)=O [Compound 3b],improvement in binding affinity to WDR5 (times more potent) compared to ARA (Ac-ARA-NH2),[1],20
CCC(CC)(NC(=O)C(C)C)C(=O)N[C@@H](CCCN=C(N)N)C(=O)NC1(C(=O)NC(c2ccc(F)cc2)c2ccc(F)cc2)CCCC1 [MM-102],improvement in binding affinity to WDR5 (times more potent) compared to ARA (Ac-ARA-NH2),[1],> 200
same,reduction in HoxA9 gene expression compared with Mock,[2]; 25 μM,Approximately 50%
same,reduction in HoxA9 gene expression compared with Mock,[2]; 50 μM,~70%
same,decrease in Meis-1 expression,[3],40%
same,"effect on expression of GAPDH, in words",[4],did not affect the expression of GAPDH
same,"cell growth inhibition, in words","[5]; MV4;11, 75 μM",completely inhibits cell growth
same,IC50,"[5]; read-out: cell growth inhibition IC50, MV4;11 (MLL1-AF4)",25 µM
same,"cell growth inhibition, in words","[6]; KOPN8, 75 μM",completely inhibits cell growth
same,IC50,"[6]; read-out: cell growth inhibition IC50, KOPN8 (MLL1-ENL)",25 µM
same,"effect on cell growth, in words","[7]; K562 (BCR-ABL, no MLL1 fusion), up to 50 μM",no effect
same,"effect on cell growth, in words","[7]; K562, 75 μM",minimal effect
same,cells undergoing cell death,[8],> 75%
same,cells undergoing cell death,[9],< 10%
CC(=O)N[C@@H](Cc1c[nH]cn1)C(=O)N[C@@H](CCCNC(=N)N)C(=O)N[C@@H](C)C(N)=O [Compound 1g] (Ac-His-Arg-Ala-NH2),decrease in binding affinity to WDR5 (times) compared to ARA (Ac-ARA-NH2),[1],3–6
CC(=O)N[C@@H](CO)C(=O)N[C@@H](CCCNC(=N)N)C(=O)N[C@@H](C)C(N)=O [Compound 1i] (Ac-Ser-Arg-Ala-NH2),decrease in binding affinity to WDR5 (times) compared to ARA (Ac-ARA-NH2),[1],5
same,weakening of binding to WDR5 (times) compared to Val and Abu at Ala1,[1],approximately 10
CC(=O)NCC(=O)N[C@@H](CCCNC(=N)N)C(=O)N[C@@H](C)C(N)=O [Compound 1a] (Ac-Gly-Arg-Ala-NH2),decrease in binding affinity to WDR5 (times) compared to ARA (Ac-ARA-NH2),[1],> 100
same,"inhibition of MLL1 HMT activity, result in words",[10],fail to inhibit the MLL1 HMT activity
CC(=O)N[C@@H](C)C(=O)N[C@@H](CCCNC(N)=O)C(=O)N[C@@H](C)C(N)=O [Compound 2d],"binding to WDR5, result in words",[1]; FP-based competitive binding,fails to bind to WDR5
same,"inhibition of MLL1 HMT activity, result in words",[10],fail to inhibit the MLL1 HMT activity
CCCC[C@H](NC(=O)[C@H](C)NC(C)=O)C(=O)N[C@@H](C)C(N)=O [Compound 2a],IC50,[1],> 300 µM
same,Ki,[1],> 65 µM
same,"binding to WDR5, result in words",[1]; FP-based competitive binding,complete loss of binding
CC(=O)N[C@@H](C)C(=O)N[C@@H](CCCNC(=N)N)C(=O)N[C@H](C(N)=O)C(C)C [Compound 3c] (Ac-Ala-Arg-Val-NH2),improvement in binding affinity to WDR5 (times more potent) compared to ARA (Ac-ARA-NH2),[1],5
CC(=O)N[C@@H](Cc1ccccc1)C(=O)N[C@@H](CCCNC(=N)N)C(=O)N[C@@H](C)C(N)=O [Compound 1h] (Ac-Phe-Arg-Ala-NH2),decrease in binding affinity to WDR5 (times) compared to ARA (Ac-ARA-NH2),[1],3–6
same,"inhibition of MLL1 HMT activity, result in words",[10],fail to inhibit the MLL1 HMT activity
CC(=O)N[C@@H](C)C(=O)N[C@@H](CCCNC(=N)N)C(=O)N[C@@H](CCC(=O)O)C(N)=O [Compound 3j] (Ac-Ala-Arg-Glu-NH2),decrease in binding affinity to WDR5 (times) compared to ARA (Ac-ARA-NH2),[1],> 100
CC(=O)N[C@@H](C)C(=O)N[C@@H](CCCNC(=N)N)C(=O)NCC(N)=O [Compound 3a] (Ac-Ala-Arg-Gly-NH2),decrease in binding affinity to WDR5 (times) compared to ARA (Ac-ARA-NH2),[1],> 10
CCC(CC)(NC(C)=O)C(=O)N[C@@H](CCCNC(=N)N)C(=O)N[C@H](C(N)=O)C(C)C [Compound 4f],times more potent than 3c in binding to WDR5,[1]; relative to 3c,5
CC(=O)N[C@H](C(=O)N[C@@H](CCCNC(=N)N)C(=O)N[C@@H](C)C(N)=O)[C@@H](C)O [Compound 1j] (Ac-Thr-Arg-Ala-NH2),decrease in binding affinity to WDR5 (times) compared to ARA (Ac-ARA-NH2),[1],5
same,weakening of binding to WDR5 (times) compared to Val and Abu at Ala1,[1],approximately 10
CC(=O)N[C@@H](CS)C(=O)N[C@@H](CCCNC(=N)N)C(=O)N[C@@H](C)C(N)=O [Compound 1d] (Ac-Cys-Arg-Ala-NH2),decrease in binding affinity to WDR5 (times) compared to ARA (Ac-ARA-NH2),[1],3
CC(=O)N[C@@H](C)C(=O)N[C@@H](CCCCN)C(=O)N[C@@H](C)C(N)=O [Compound 2c] (Ac-Ala-Lys-Ala-NH2),IC50,[1],> 300 µM
same,Ki,[1],> 65 µM
same,"binding to WDR5, result in words",[1]; FP-based competitive binding,inactive
CC(=O)N[C@@H](C)C(=O)N[C@@H](CCCNC(=N)N)C(=O)N[C@@H](CO)C(N)=O [Compound 3h] (Ac-Ala-Arg-Ser-NH2),decrease in binding affinity to WDR5 (times) compared to ARA (Ac-ARA-NH2),[1],3
CC(=O)N[C@H](C(=O)N[C@@H](CCCNC(=N)N)C(=O)N[C@H](C(N)=O)C(C)C)c1ccccc1 [Compound 4j],decrease in binding affinity to WDR5 (times less potent) compared to 3c,[1]; relative to 3c,50
CC(=O)N[C@@H](C)C(=O)N[C@@H](CCCNC(=N)N)C(=O)N[C@H](C(N)=O)[C@@H](C)O [Compound 3i] (Ac-Ala-Arg-Thr-NH2),reduction of binding affinity to WDR5 (fold) compared to 3b,[1]; relative to 3b,3
same,improvement in binding affinity to WDR5 (times more potent) compared to ARA (Ac-ARA-NH2),[1],5
CC(=O)N[C@H](C(=O)N[C@@H](CCCNC(=N)N)C(=O)N[C@H](C(N)=O)C(C)C)C1CCCC1 [Compound 4i],decrease in binding affinity to WDR5 (times less potent) compared to 3c,[1]; relative to 3c,15
"CC(=O)N[C@@H](C)C(=O)N[C@@H](CCCNC(=N)N)C(=O)N[C@@H](C)C(N)=O [ARA, Ac-ARA-NH2] (Ac-Ala-Arg-Ala-NH2)",IC50,[10],141 ± 52 µM
CC[C@H](NC(C)=O)C(=O)N[C@@H](CCCNC(=N)N)C(=O)N[C@@H](C)C(N)=O [Compound 1b],improvement in binding affinity to WDR5 (times more potent) compared to ARA (Ac-ARA-NH2),[1],2
CC(=O)N[C@H](C(=O)N[C@@H](CCCNC(=N)N)C(=O)N[C@@H](C)C(N)=O)C(C)C [Compound 1c] (Ac-Val-Arg-Ala-NH2),improvement in binding affinity to WDR5 (times more potent) compared to ARA (Ac-ARA-NH2),[1],2
